Results: ChEMBL document CHEMBL4229493, “Synthesis and anticancer activity studies of indolylisoxazoline analogues” (Bioorg Med Chem Lett, 2018)
Calls of active or inactive are those of the source. No cut-off for these calls is given here.

Legend:
Assay type in all cases: functional, cell-based
BXPC-3 = test: Growth inhibition of human BxPC3 cells after 48 hrs by MTT assay; conditions: BXPC-3, 48 h
HEK293 = test: Growth inhibition of HEK293 cells after 48 hrs by MTT assay; conditions: Homo sapiens, HEK293, 48 h
CWR22R = test: Growth inhibition of human 22Rv1 cells after 48 hrs by MTT assay; conditions: 22Rv1, 48 h
PC-3 = test: Growth inhibition of human PC3 cells after 48 hrs by MTT assay; conditions: PC-3, 48 h
MDA-MB-231 = test: Growth inhibition of human MDA-MB-231 cells after 48 hrs by MTT assay; conditions: MDA-MB-231, 48 h
LNCaP C4-2 [1] = test: Growth inhibition of human C4-2 cells after 48 hrs by MTT assay; conditions: LNCaP C4-2, 48 h
LNCaP C4-2 [2] = test: Induction of ROS generation in human C4-2 cells at 10 uM after 48 hrs by H2-DCF-DA staining based inverted fluorescent microscopic method
Summary of the method: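 C4-2 cells left untreated or exposed 48 h to compound at 10 μM. H2O2 (10 μM) was the positive control. Intracellular ROS was stained with DCFDA and fluorescence quantified.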

LNCaP C4-2 [3] = test: Induction of apoptosis in human C4-2 cells assessed as nuclear fragmentation at 3.5 uM after 48 hrs by acridine orange/ethidium bromide staining based inverted fluorescent microscopic method
Summary of the method: (§1)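 C4-2 cells were incubated 48 h with compound, alongside untreated controls. They were then stained with acridine orange (live and dead cells) and ethidium bromide (dead cells only). Nuclear morphology was scored for red fragmented nuclei as apoptosis versus necrosis.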

LNCaP C4-2 [4] = test: Induction of apoptosis in human C4-2 cells assessed as PARP cleavage at 3.5 uM after 48 hrs by Western blot analysis
LNCaP C4-2 [5] = test: Induction of apoptosis in human C4-2 cells assessed as DNA fragmentation by measuring DNA ladder formation at 10 uM after 48 hrs by agarose gel electrophoresis method
LNCaP C4-2 [6] = test: Antimigratory activity against human C4-2 cells at 10 uM after 12 to 48 hrs by wound healing assay
Summary of the method: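 A scratch was made in a C4-2 monolayer. Cells were incubated further for 12, 24 and 48 h, then fixed and imaged to follow migration into the wound.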

NCI-H460 = test: Antiproliferative activity against human NCI-H460 cells
Prostatic carcinoma cell = test: Cytotoxicity against human prostate cancer cells
LNCaP C4-2 [7] = test: Induction of apoptosis in human C4-2 cells assessed as PARP cleavage at 2.5 uM after 48 hrs by Western blot analysis
LNCaP C4-2 [8] = test: Induction of apoptosis in human C4-2 cells assessed as nuclear fragmentation at 2.5 uM after 48 hrs by acridine orange/ethidium bromide staining based inverted fluorescent microscopic method; summary of the method: as §1

Row | SMILES | IC50 (BXPC-3) [µM] | IC50 (PC-3) [µM] | IC50 (MDA-MB-231) [µM] | IC50 (LNCaP C4-2 [1]) [µM] | IC50 (NCI-H460) [µM] | IC50 (HEK293) [µM] | IC50 (CWR22R) [µM] | Activity (LNCaP C4-2 [2]) | Activity (LNCaP C4-2 [3]) | Activity (LNCaP C4-2 [4]) | Activity (LNCaP C4-2 [5]) | Activity (LNCaP C4-2 [6]) | IC50 (Prostatic carcinoma cell) [µM] | Activity (LNCaP C4-2 [7]) | Activity (LNCaP C4-2 [8])
1 | c1ccc2c(C3CC(c4ccncc4)=NO3)c[nH]c2c1 (stereo not given) | 30.5 | > 100 | 19.7 | 12.8 | – | > 100 | > 100 | – | – | – | – | – | – | – | –
2 | OO | – | – | – | – | – | – | – | Active | – | – | – | – | – | – | –
3 | COc1ccc2[nH]cc(C3CC(c4ccncc4)=NO3)c2c1 (stereo not given) | 68.5 | > 100 | > 100 | > 100 | – | > 100 | 35.5 | – | – | – | – | – | – | – | –
4 | Fc1ccc2c(C3CC(c4ccncc4)=NO3)c[nH]c2c1 (stereo not given) | 9.5 | 12.9 | 5 | 8 | – | 9.5 | 3.66 | – | – | – | – | – | – | – | –
5 | COc1cccc2c1C(=O)c1c(O)c3c(c(O)c1C2=O)C[C@@](O)(C(=O)CO)C[C@@H]3O[C@H]1C[C@H](N)[C@H](O)[C@H](C)O1 [DOXORUBICIN] | 9.12 | 9.58 | – | 3.25 | – | 3.9 | – | – | – | – | – | – | – | – | –
6 | COc1ccc2c(c1)c(C1CC(c3ccncc3)=NO1)cn2Cc1ccc(Cl)cc1 (stereo not given) | > 100 | 55.2 | 26 | > 100 | – | 14.2 | 10.6 | – | – | – | – | – | – | – | –
7 | COc1cc(C2=NOC(c3c[nH]c4ccccc34)C2)cc(OC)c1OC (stereo not given) | 13.5 | 15.5 | 11.7 | 5 | – | 5 | 4.51 | – | – | – | – | – | – | – | –
8 | COc1cc(-c2nnc(-c3cn(C)c4ccccc34)[nH]2)cc(OC)c1OC | – | – | – | – | – | – | – | – | – | – | – | – | 0.8 | – | –

Now from value to compound, other results behind:

Row | IC50 (BXPC-3) [µM] | IC50 (PC-3) [µM] | IC50 (MDA-MB-231) [µM] | IC50 (LNCaP C4-2 [1]) [µM] | IC50 (NCI-H460) [µM] | SMILES | IC50 (HEK293) [µM] | IC50 (CWR22R) [µM] | Activity (LNCaP C4-2 [2]) | Activity (LNCaP C4-2 [3]) | Activity (LNCaP C4-2 [4]) | Activity (LNCaP C4-2 [5]) | Activity (LNCaP C4-2 [6]) | IC50 (Prostatic carcinoma cell) [µM] | Activity (LNCaP C4-2 [7]) | Activity (LNCaP C4-2 [8])
9 | > 100 | 25.7 | 13.7 | 11.4 | – | Clc1ccc(Cn2cc(C3CC(c4ccncc4)=NO3)c3ccccc32)cc1 (stereo not given) | 10.2 | 9.6 | – | – | – | – | – | – | – | –
10 | 95.5 | 21.2 | 26.6 | 45.1 | – | Cc1[nH]c2ccccc2c1C1CC(c2ccncc2)=NO1 (stereo not given) | > 100 | 17.3 | – | – | – | – | – | – | – | –
11 | 9.5 | 10.5 | 7.38 | 3.5 | – | COc1ccc2c(C3CC(c4ccncc4)=NO3)c[nH]c2c1 (stereo not given) | 4.16 | 16.3 | inactive | Active | Active | Active | Active | – | – | –
12 | > 100 | 42.6 | 26 | 71.2 | – | COc1ccc2[nH]cc(C3CC(c4cc(OC)c(OC)c(OC)c4)=NO3)c2c1 (stereo not given) | 45.4 | 11.3 | – | – | – | – | – | – | – | –
13 | > 100 | 70.1 | > 100 | 65.5 | – | COc1ccc(C2=NOC(c3c[nH]c4ccccc34)C2)cc1OC (stereo not given) | > 100 | 16.7 | – | – | – | – | – | – | – | –
14 | 27 | > 100 | 26.6 | 15.8 | – | c1ccc2c(C3CC(c4ccc5c(c4)OCO5)=NO3)c[nH]c2c1 (stereo not given) | > 100 | > 100 | – | – | – | – | – | – | – | –
15 | – | – | – | – | 0.0062 | COc1cc(-c2cnc(-c3ccc4c(ccn4C)c3)o2)cc(OC)c1OC | – | – | – | – | – | – | – | – | – | –
16 | > 100 | 95.1 | > 100 | > 100 | – | COc1ccc2c(C3CC(c4ccncc4)=NO3)cn(Cc3ccc(Cl)cc3)c2c1 (stereo not given) | 37.2 | 17.3 | – | – | – | – | – | – | – | –
17 | 13.5 | 11.2 | 6.66 | 2.5 | – | Cc1c(C2CC(c3ccncc3)=NO2)c2ccccc2n1Cc1ccc(Cl)cc1 (stereo not given) | 2.5 | 8.33 | inactive | – | – | Active | Active | – | Active | Active
